Nine molecules from ChEMBL document CHEMBL2202974 (J Med Chem, 2011) can be followed below.

The subject of series [1] is Brain. As to the kind of experiment: Drug uptake in rat brain at 6 ug/ml, iv up to 1 hr by LC/MS analysis. The class given is ADME, organism-based. As to conditions: in vivo; call rule not given here. Summed up:
(§1)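 Male Sprague-Dawley rats (230–280 g), non-anesthetised. Ligand in 25% β-cyclodextrin diluted to 6 μg/mL and given iv via tail vein at 0.5 mL/kg (3 μg/kg), n = 3–4 per group. Rats killed at 10, 20, 40 or 60 min. Hypothalamus and striatum extracted in acetonitrile/0.1% formic acid and quantified by LC-MS/MS against spiked brain standards. Result expressed as %SUV.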

Series [2] relates to Brain. As to the kind of experiment: Drug uptake in rat brain at 6 ug/ml, iv at 10 mins by LC/MS analysis. The conditions noted are these: in vivo. The class given is ADME, organism-based. The gist of the method: as §1
Series [3] has as its system Brain. As to the kind of experiment: Drug uptake in rat brain at 6 ug/ml, iv after 1 hr by LC/MS analysis. The class given is ADME, organism-based. As to conditions: in vivo. The gist of the method:
as §1

Series [4] is described as follows: Lipophilicity, log D of the compound by shake flask method. It is filed as physicochemical. As to conditions: octanol/water. Summed up: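 Shake-flask log D at pH 7.4 on the nonradioactive compound. Each enantiomer was measured.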
Series [5] can be described thus: Drug uptake in monkey cerebellum at 4.92 to 6.6 mCi, iv administered as bolus dose measured at 120 mins by PET imaging analysis. It is filed as ADME, organism-based, Macaca mulatta. The conditions noted are these: rhesus monkey, in vivo, 2 h.
Series [6] in a line: Drug uptake in monkey lateral temporal cortex at 4.92 to 6.6 mCi, iv administered as bolus dose measured up to 20 mins by PET imaging analysis. It is filed as ADME, organism-based, Macaca mulatta. The conditions noted are these: rhesus monkey, in vivo.
A short description of series [7]: Drug uptake in monkey amygdala at 4.92 to 6.6 mCi, iv administered as bolus dose measured at 120 mins by PET imaging analysis. The class given is ADME, organism-based, Macaca mulatta. As to conditions: rhesus monkey, in vivo, 2 h.
The nature of series [8]: Drug uptake in monkey lateral temporal cortex at 4.92 to 6.6 mCi, iv administered as bolus dose measured at 120 mins by PET imaging analysis. The conditions noted are these: rhesus monkey, in vivo, 2 h. The class given is ADME, organism-based, Macaca mulatta.
Series [9] in a line: Drug uptake in monkey caudate at 4.92 to 6.6 mCi, iv administered as bolus dose measured up to 20 mins by PET imaging analysis. The class given is ADME, organism-based, Macaca mulatta, Caudate nucleus. The conditions noted are these: rhesus monkey, in vivo.
Series [10] is described as follows: Drug uptake in SB612111-pretreated monkey caudate at 4.92 to 6.6 mCi, iv administered at 10 mins post SB612111-treatment measured within 10 mins by PET imaging analysis. The class given is ADME, organism-based, Macaca mulatta, Caudate nucleus. As to conditions: rhesus monkey, in vivo.
Series [11] is described as follows: Drug uptake in monkey hypothalamus at 4.92 to 6.6 mCi, iv administered as bolus dose measured at 120 mins by PET imaging analysis. It is filed as ADME, organism-based, Macaca mulatta. The conditions noted are these: rhesus monkey, in vivo, 2 h.
Series [12] is described as follows: Drug uptake in SB612111-pretreated monkey amygdala at 4.92 to 6.6 mCi, iv administered at 10 mins post SB612111-treatment measured from 10 to 120 mins by PET imaging analysis. It is filed as ADME, organism-based, Macaca mulatta. The conditions noted are these: rhesus monkey, in vivo.
A short description of series [13]: Drug uptake in SB612111-pretreated monkey cerebellum at 4.92 to 6.6 mCi, iv administered at 10 mins post SB612111-treatment measured within 10 mins by PET imaging analysis. It is filed as ADME, organism-based, Macaca mulatta. As to conditions: rhesus monkey, in vivo.
Series [14] in a line: Drug uptake in SB612111-pretreated monkey lateral temporal cortex at 4.92 to 6.6 mCi, iv administered at 10 mins post SB612111-treatment measured within 10 mins by PET imaging analysis. The class given is ADME, organism-based, Macaca mulatta. The conditions noted are these: rhesus monkey, in vivo.
Series [15] can be described thus: Drug uptake in SB612111-pretreated monkey cerebellum at 4.92 to 6.6 mCi, iv administered at 10 mins post SB612111-treatment measured from 10 to 120 mins by PET imaging analysis. The class given is ADME, organism-based, Macaca mulatta. As to conditions: rhesus monkey, in vivo.
Series [16] is described as follows: Drug uptake in SB612111-pretreated monkey hypothalamus at 4.92 to 6.6 mCi, iv administered at 10 mins post SB612111-treatment measured within 10 mins by PET imaging analysis. As to conditions: rhesus monkey, in vivo. The class given is ADME, organism-based, Macaca mulatta.
The nature of series [17]: Drug uptake in SB612111-pretreated monkey lateral temporal cortex at 4.92 to 6.6 mCi, iv administered at 10 mins post SB612111-treatment measured from 10 to 120 mins by PET imaging analysis. The class given is ADME, organism-based, Macaca mulatta. The conditions noted are these: rhesus monkey, in vivo.
Series [18] is described as follows: Drug uptake in monkey amygdala at 4.92 to 6.6 mCi, iv administered as bolus dose measured up to 20 mins by PET imaging analysis. It is filed as ADME, organism-based, Macaca mulatta. As to conditions: rhesus monkey, in vivo.
Series [19] in a line: Drug uptake in monkey hypothalamus at 4.92 to 6.6 mCi, iv administered as bolus dose measured up to 20 mins by PET imaging analysis. It is filed as ADME, organism-based, Macaca mulatta. The conditions noted are these: rhesus monkey, in vivo.
A short description of series [20]: Drug uptake in SB612111-pretreated monkey amygdala at 4.92 to 6.6 mCi, iv administered at 10 mins post SB612111-treatment measured within 10 mins by PET imaging analysis. The class given is ADME, organism-based, Macaca mulatta. The conditions noted are these: rhesus monkey, in vivo.
Series [21] can be described thus: Drug uptake in SB612111-pretreated monkey caudate at 4.92 to 6.6 mCi, iv administered at 10 mins post SB612111-treatment measured from 10 to 120 mins by PET imaging analysis. The conditions noted are these: rhesus monkey, in vivo. The class given is ADME, organism-based, Macaca mulatta, Caudate nucleus.
Series [22] is described as follows: Drug uptake in monkey cerebellum at 4.92 to 6.6 mCi, iv administered as bolus dose measured up to 20 mins by PET imaging analysis. The class given is ADME, organism-based, Macaca mulatta. As to conditions: rhesus monkey, in vivo.
The nature of series [23]: Drug uptake in monkey caudate at 4.92 to 6.6 mCi, iv administered as bolus dose measured at 120 mins by PET imaging analysis. It is filed as ADME, organism-based, Macaca mulatta, Caudate nucleus. The conditions noted are these: rhesus monkey, in vivo, 2 h.
Series [24] can be described thus: Drug uptake in SB612111-pretreated monkey hypothalamus at 4.92 to 6.6 mCi, iv administered at 10 mins post SB612111-treatment measured from 10 to 120 mins by PET imaging analysis. It is filed as ADME, organism-based, Macaca mulatta. As to conditions: rhesus monkey, in vivo.
A short description of series [25]: Drug uptake in SB612111-pretreated monkey lateral temporal cortex at 4.92 to 6.6 mCi, iv administered at 10 mins post SB612111-treatment measured from 10 to 90 mins by PET imaging analysis. It is filed as ADME, organism-based, Macaca mulatta. The conditions noted are these: rhesus monkey, in vivo.
Series [26] is described as follows: Drug uptake in SB612111-pretreated monkey cerebellum at 4.92 to 6.6 mCi, iv administered at 10 mins post SB612111-treatment measured from 10 to 90 mins by PET imaging analysis. It is filed as ADME, organism-based, Macaca mulatta. As to conditions: rhesus monkey, in vivo.
A short description of series [27]: Drug uptake in SB612111-pretreated monkey caudate at 4.92 to 6.6 mCi, iv administered at 10 mins post SB612111-treatment measured from 10 to 90 mins by PET imaging analysis. It is filed as ADME, organism-based, Macaca mulatta, Caudate nucleus. As to conditions: rhesus monkey, in vivo.
Series [28] in a line: Drug uptake in SB612111-pretreated monkey amygdala at 4.92 to 6.6 mCi, iv administered at 10 mins post SB612111-treatment measured from 10 to 90 mins by PET imaging analysis. The class given is ADME, organism-based, Macaca mulatta. As to conditions: rhesus monkey, in vivo.
Series [29] is described as follows: Drug uptake in monkey cerebellum at 4.92 to 6.6 mCi, iv administered as bolus dose measured at 90 mins by PET imaging analysis. It is filed as ADME, organism-based, Macaca mulatta. As to conditions: rhesus monkey, in vivo.
Series [30] is described as follows: Drug uptake in monkey caudate at 4.92 to 6.6 mCi, iv administered as bolus dose measured at 90 mins by PET imaging analysis. The class given is ADME, organism-based, Macaca mulatta, Caudate nucleus. As to conditions: rhesus monkey, in vivo.
Series [31] in a line: Drug uptake in SB612111-pretreated monkey hypothalamus at 4.92 to 6.6 mCi, iv administered at 10 mins post SB612111-treatment measured from 10 to 90 mins by PET imaging analysis. The class given is ADME, organism-based, Macaca mulatta. The conditions noted are these: rhesus monkey, in vivo.
The nature of series [32]: Drug uptake in monkey amygdala at 4.92 to 6.6 mCi, iv administered as bolus dose measured at 90 mins by PET imaging analysis. The class given is ADME, organism-based, Macaca mulatta. As to conditions: rhesus monkey, in vivo.
A short description of series [33]: Drug uptake in monkey hypothalamus at 4.92 to 6.6 mCi, iv administered as bolus dose measured at 90 mins by PET imaging analysis. The class given is ADME, organism-based, Macaca mulatta. As to conditions: rhesus monkey, in vivo.
Series [34] is described as follows: Drug uptake in monkey lateral temporal cortex at 4.92 to 6.6 mCi, iv administered as bolus dose measured at 90 mins by PET imaging analysis. As to conditions: rhesus monkey, in vivo. It is filed as ADME, organism-based, Macaca mulatta.
The target in another series is Nociceptin receptor (Homo sapiens, UniProt P41146). As to the kind of experiment: Displacement of [3H]nociceptin from human recombinant NOP receptor expressed in CHO cells after 60 mins by microbeta scintillation counting. The class given is cell-based.
Chain of Nociceptin receptor (P41146 whole entry): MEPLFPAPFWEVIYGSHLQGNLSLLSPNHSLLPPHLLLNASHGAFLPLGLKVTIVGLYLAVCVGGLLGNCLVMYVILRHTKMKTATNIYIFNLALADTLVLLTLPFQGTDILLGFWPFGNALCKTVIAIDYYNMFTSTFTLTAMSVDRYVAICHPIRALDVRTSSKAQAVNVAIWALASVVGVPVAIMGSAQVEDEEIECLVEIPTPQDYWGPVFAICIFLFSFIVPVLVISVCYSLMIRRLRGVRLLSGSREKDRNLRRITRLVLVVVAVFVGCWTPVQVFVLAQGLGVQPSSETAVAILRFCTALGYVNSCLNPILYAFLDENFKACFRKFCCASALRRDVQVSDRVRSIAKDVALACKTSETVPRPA
The nature of series [35]: Lipophilicity, log D of the compound by radiometric method. It is filed as physicochemical. The conditions noted are these: octanol/water. The gist of the method: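 log D at pH 7.4 measured radiometrically on the carbon-11-labelled form of the ligand. Six determinations, reported as mean ± SD.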

The structures appear in SMILES notation.

For the molecule `CC(C)N(C)C(=O)[C@@H](Cc1ccccc1F)CN1CCC2(CC1)OCCc1cc(F)sc12`, the Drug uptake entry in the series on Brain [1] was “Active”; in the series with Brain [3], “Not Active”. In the series on Brain [2], the SUV is given as 453%.
With `CC(C)N(C)C(=O)[C@H](Cc1ccccc1F)CN1CCC2(CC1)OCCc1cc(F)sc12`, the logD in series [4] was 4.47.
Take `CNC(=O)[C@@H](Cc1ccccc1Cl)CN1CCC2(CC1)OCCc1cc(F)sc12`: the Drug uptake entry in the series with Brain [1] is recorded as “Active”; in the series on Brain [3], “Not Active”. The same molecule showed an SUV in the series with Brain [2] of 280%.
As for `CNC(=O)[C@H](Cc1ccccc1Cl)CN1CCC2(CC1)OCCc1cc(F)sc12`, the logD in series [4] amounted to 3.9.
As for `CC(C)N([11CH3])C(=O)[C@@H](Cc1ccccc1F)CN1CCC2(CC1)OCCc1cc(F)sc12`, the Drug uptake entry was “Not Active” in series [5]; “Active” in [6]; “Not Active” in series [7]; “Not Active” in [8]; “Active” in [9]; “Active” in series [10]. Moreover, the Drug uptake result in series [11] is “Not Active”; in series [12], “Not Active”; in [13], “Active”; in series [14], “Active”; in series [15], “Not Active”; in series [16], “Active”. Further, the Drug uptake result in series [17] is reported as “Not Active”; in series [18] it was “Active”; in series [19], “Active”; in series [20], “Active”; in series [21], “Not Active”; in series [22], “Active”. Further, the Drug uptake entry in [23] and in series [24] was “Not Active” in each case.
Turning to `[11CH3]NC(=O)[C@@H](Cc1ccccc1Cl)CN1CCC2(CC1)OCCc1cc(F)sc12`, the Drug uptake result in [6] is listed as “Active”; in series [25], “Not Active”; in series [26], “Not Active”; in [27] it was “Not Active”; in series [28] it was “Not Active”; in series [29], “Not Active”. The Drug uptake result in [30] is “Not Active”; in series [31], “Not Active”; in series [32], “Not Active”; in series [9], “Active”; in [10], “Active”; in series [13], “Active”. The Drug uptake result in series [14] is reported as “Active”; in series [16] it was “Active”; in series [18], “Active”; in [19], “Active”; in series [33], “Not Active”; in series [20], “Active”. Further, the Drug uptake entry was “Not Active” in series [34] and “Active” in series [22].
With `NC(=O)[C@@H](Cc1ccccc1Cl)CN1CCC2(CC1)OCCc1cc(F)sc12`, at Nociceptin receptor, the inhibitory constant (Ki) is 0.101 nM.
For `NC(=O)[C@H](Cc1ccccc1Cl)CN1CCC2(CC1)OCCc1cc(F)sc12`, the Ki at Nociceptin receptor amounted to 17.1 nM.
Take `CNC(=O)[C@@H](Cc1ccccc1F)CN1CCC2(CC1)OCCc1cc(F)sc12` [NOP-1A]: the Drug uptake result is “Active” with Brain [1] and “Not Active” in the series with Brain [3]. Moreover, in [35], the logD was 3.41. This molecule yielded an SUV in the series with Brain [2] of 280%.

By logD is commonly meant lipophilicity at a set pH, counting ionised and neutral species. As usually defined, the Ki is the dissociation constant of the complex between target and ligand, obtained from inhibition or displacement.
